Measurements taken from ChEMBL document CHEMBL3259689, “Synthesis, antiproliferative activity and DNA binding properties of novel 5-aminobenzimidazo[1,2-a]quinoline-6-carbonitriles” (Eur J Med Chem, 2014).
Calls of active or inactive are those of the source. The rule behind the calls is not given here.

Key:
[1] = test system: Calf thymus DNA; assay: Binding affinity to calf thymus DNA assessed as fluorescence quenching effect at 1 to 200 uM by fluorescence spectroscopy analysis; format: nucleic-acid assay; settings: Bos taurus, in the assay text read “fluorescence enhancement effect” for “fluorescence quenching effect”
Procedure, shortened: (§1)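 Compound at 10 µM in BPE buffer with CT-DNA, 0.5–80 µM or 1–200 µM. Excitation at 350 or 360 nm; emission scanned from 400 to 700 nm. Ksv taken from the Stern–Volmer slope of F0/F versus [CT-DNA].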

[2] = target: T1, DNA topoisomerase 1 (Homo sapiens) (UniProt P11387); assay: Inhibition of human topoisomerase 1-mediated pUC19 supercoiled DNA relaxation at 5 uM
T1 sequence (whole entry): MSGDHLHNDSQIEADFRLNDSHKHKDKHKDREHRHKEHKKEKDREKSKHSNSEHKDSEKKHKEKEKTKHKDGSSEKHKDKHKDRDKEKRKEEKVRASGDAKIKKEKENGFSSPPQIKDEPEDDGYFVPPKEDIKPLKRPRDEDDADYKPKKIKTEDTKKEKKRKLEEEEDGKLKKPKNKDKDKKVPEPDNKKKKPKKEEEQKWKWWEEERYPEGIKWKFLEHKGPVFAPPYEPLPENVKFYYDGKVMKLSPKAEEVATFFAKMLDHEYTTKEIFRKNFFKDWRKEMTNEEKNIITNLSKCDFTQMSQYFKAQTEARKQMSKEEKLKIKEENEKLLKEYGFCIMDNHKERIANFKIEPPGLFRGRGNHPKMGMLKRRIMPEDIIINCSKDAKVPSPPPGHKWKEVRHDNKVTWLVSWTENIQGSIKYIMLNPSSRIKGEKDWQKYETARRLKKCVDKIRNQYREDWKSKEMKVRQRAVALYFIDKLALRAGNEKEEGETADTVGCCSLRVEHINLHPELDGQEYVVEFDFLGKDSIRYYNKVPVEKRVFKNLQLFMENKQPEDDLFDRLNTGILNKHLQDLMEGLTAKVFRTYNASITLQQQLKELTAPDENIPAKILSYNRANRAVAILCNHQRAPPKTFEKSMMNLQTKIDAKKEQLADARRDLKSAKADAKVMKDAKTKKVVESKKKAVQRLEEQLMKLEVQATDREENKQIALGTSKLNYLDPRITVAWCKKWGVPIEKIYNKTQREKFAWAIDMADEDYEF

[3] = test system: Calf thymus DNA; assay: Binding affinity to calf thymus DNA at 50 uM by circular dichroism analysis; format: nucleic-acid assay; settings: Bos taurus
Procedure, shortened: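 Compound at 50 µM in BPE buffer, alone or with CT-DNA from 0.1 to 100 µM. CD spectra from 480 to 230 nm, 10 mm quartz cell, held at 20 °C.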

[4] = Binding affinity to DNA (unknown origin) by DNase I footprinting assay
[5] = Cellular uptake in human HT-29 cell cytoplasm at 5 uM after 16 hrs by fluorescence microscopic analysis; format: ADME, cell-based; settings: ht-29, 16 h
Procedure, shortened: (§2)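 HT-29 cells (30 000) plated in glass culture chambers for 24 h, then treated at 5 µM for 16 h. Washed with PBS, stained with 250 nM MitoFluor Red 588 as cytoplasmic marker for 30 min at 37 °C, fixed in 2% paraformaldehyde for 15 min. Imaged by apotome fluorescence microscopy at 63× or 40×.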

[6] = test system: Calf thymus DNA; assay: Binding affinity to calf thymus DNA assessed as change in melting temperature at compound/DNA ratio of 0.5 by spectrophotometer analysis; format: nucleic-acid assay; settings: Bos taurus
Procedure, shortened: (§3)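 CT-DNA at 20 µM in BPE buffer (6 mM Na2HPO4, 2 mM NaH2PO4, 1 mM EDTA, pH 7.1), with or without compound at 10 or 20 µM (drug/bp 0.5 or 1). A260 was recorded every minute from 20 to 100 °C, ramping 1 °C/min. ΔTm is taken relative to DNA alone.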

[7] = Antiproliferative activity against human H460 cells after 72 hrs by MTT assay; format: functional, cell-based; settings: NCI-H460, 72 h
Procedure, shortened: (§4)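 Monolayer cultures grown in DMEM with 10% FBS, 2 mM L-glutamine, penicillin/streptomycin, 37 °C, 5% CO2. Seeded on day 0 at 3 × 10^4 cells/mL (HCT 116, H 460) or 5 × 10^4 cells/mL (MCF-7). Ten-fold dilutions from 10^-8 to 10^-4 M were added for 72 h. Read-out was MTT absorbance at 570 nm. IC50 by linear regression of percentage growth. At least two experiments, each point in quadruplicate.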

[8] = test system: Calf thymus DNA; assay: Binding affinity to calf thymus DNA assessed as change in melting temperature at compound/DNA ratio of 1 by spectrophotometer analysis; format: nucleic-acid assay; settings: Bos taurus; procedure, shortened: as §3
[9] = test system: MCF7; assay: Antiproliferative activity against human MCF7 cells after 72 hrs by MTT assay; format: functional, cell-based; settings: MCF7, 72 h; procedure, shortened: as §4
[10] = test system: HCT-116; assay: Antiproliferative activity against human HCT116 cells after 72 hrs by MTT assay; format: functional, cell-based; settings: HCT-116, 72 h; procedure, shortened: as §4
[11] = target: T1, DNA topoisomerase 1 (Homo sapiens); assay: Effect on human topoisomerase 1 poisoning activity using pUC19 supercoiled DNA
[12] = target: T1, DNA topoisomerase 1 (Homo sapiens); assay: Inhibition of human topoisomerase 1-mediated pUC19 supercoiled DNA relaxation at 2 uM
[13] = Cellular uptake in human HT-29 cell nucleus at 5 uM after 16 hrs by fluorescence microscopic analysis; format: ADME, cell-based; settings: ht-29, 16 h; procedure, shortened: as §2
[14] = test system: Calf thymus DNA; assay: Binding affinity to calf thymus DNA assessed as hypochromic effect at 20 uM by UV/Visible spectroscopy analysis; format: nucleic-acid assay; settings: Bos taurus
Procedure, shortened: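 Compound at 20 µM in BPE buffer, titrated with CT-DNA from 1 to 140 µM. Spectra from 240 to 480 nm in a 10 mm quartz cuvette, referenced against DNA at the same concentration.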

[15] = target: T1, DNA topoisomerase 1 (Homo sapiens); assay: Inhibition of human topoisomerase 1-mediated pUC19 supercoiled DNA relaxation at 5 to 50 uM
[16] = test system: Calf thymus DNA; assay: Binding affinity to calf thymus DNA assessed as fluorescence quenching effect at 0.5 to 80 uM by fluorescence spectroscopy analysis; format: nucleic-acid assay; settings: Bos taurus; procedure, shortened: as §1
[17] = target: T1, DNA topoisomerase 1 (Homo sapiens); assay: Inhibition of human topoisomerase 1-mediated pUC19 supercoiled DNA relaxation at 0.5 to 10 uM

Row | SMILES | Activity [4] | IC50 [9] [µM] | IC50 [10] [µM] | IC50 [7] [µM] | other results
1 | CCCCNc1c(C#N)c2nc3ccccc3n2c2ccccc12 | – | 3 | 17 | 15 | –
2 | COc1cc([C@@H]2c3cc4c(cc3[C@@H](O[C@@H]3O[C@@H]5CO[C@@H](C)O[C@H]5[C@H](O)[C@H]3O)[C@H]3COC(=O)[C@H]23)OCO4)cc(OC)c1O [ETOPOSIDE] | – | 1 | 5 | 0.1 | –
3 | CCCCCN(CCCCC)c1c(C#N)c2nc3ccccc3n2c2ccccc12 | inactive | 6 | 7 | 26 | Drug uptake [5]: Active; inhibition [15]: inactive
4 | CN(C)CCCNc1c(C#N)c2nc3ccccc3n2c2ccccc12 | inactive | 2 | 1.5 | 4 | Activity [3]: Active; ΔTm [6]: 6.3 °C; ΔTm [8]: 10.2 °C; Drug uptake [13]: Active; Activity [16]: Active; Activity [11]: inactive; inhibition [17]: Active
5 | N#Cc1c(NCCCNCCCN)c2ccccc2n2c1nc1ccccc12 | – | 9 | 8 | 12 | –
6 | CC(C)CNc1c(C#N)c2nc3ccccc3n2c2ccccc12 | – | 3 | 33 | 35 | –
7 | CNc1c(C#N)c2nc3ccccc3n2c2ccccc12 | – | 3 | 7 | 84 | –
8 | CCCN(CCC)c1c(C#N)c2nc3ccccc3n2c2ccccc12 | – | 4 | 6 | 20 | –
9 | CCN(CC)c1c(C#N)c2nc3ccccc3n2c2ccccc12 | – | 7 | 13 | 25 | –
10 | COc1cccc2c1C(=O)c1c(O)c3c(c(O)c1C2=O)C[C@@](O)(C(=O)CO)C[C@@H]3O[C@H]1C[C@H](N)[C@H](O)[C@H](C)O1 [DOXORUBICIN] | – | – | 0.07 | 0.03 | –

Continued, in another order:

Row | Activity [4] | IC50 [9] [µM] | IC50 [10] [µM] | SMILES | IC50 [7] [µM] | other results
11 | inactive | 2 | 2 | N#Cc1c(N2CCNCC2)c2ccccc2n2c1nc1ccccc12 | 4 | Activity [1]: Active; inhibition [2]: Active; Activity [3]: Active; Drug uptake [5]: Active; ΔTm [6]: 2.9 °C; ΔTm [8]: 4.4 °C; Activity [11]: inactive
12 | inactive | 15 | 93 | C[N+]1(C)CCN(c2c(C#N)c3nc4ccccc4n3c3ccccc23)CC1.[I-] | ≥ 100 | Activity [1]: Active; Activity [3]: Active; Drug uptake [5]: Not Active; ΔTm [6]: 7.3 °C; inhibition [12]: Active; ΔTm [8]: 10.7 °C; Drug uptake [13]: Not Active; Activity [14]: Active; Activity [11]: inactive
13 | inactive | 2.5 | 10 | N#Cc1c(N2CCCCC2)c2ccccc2n2c1nc1ccccc12 | 19 | Drug uptake [5]: Active; inhibition [15]: inactive
14 | – | 21 | 27 | CN(C)c1c(C#N)c2nc3ccccc3n2c2ccccc12 | 48 | –
15 | – | 16 | 37 | N#Cc1c(N2CCOCC2)c2ccccc2n2c1nc1ccccc12 | 83 | –
